Source: ChEMBL document CHEMBL1137687, “Anti-HIV evaluation of benzo[d]isothiazole hydrazones” (Eur J Med Chem, 2009)

Tests used:
[1] = Cytotoxicity against mock-infected human MT4 cells after 4 days by MTT assay; type: cell-based
Method in brief: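 Mock-infected MT-4 cells, 1 × 10⁴ per well in RPMI 1640 with 10% FCS, 37 °C, 5% CO₂. Exposed to serial compound dilutions from a 100 mM DMSO stock diluted in medium, in parallel with the antiviral assay. Viability read by MTT. CC₅₀ taken as concentration reducing viability of mock-infected cells by 50%.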

[2] = tested on: Human immunodeficiency virus 1; assay: Antiviral activity against wild type HIV1 3B assessed as protection as protection against virus-induced cytopathogenicity after 4 days by MTT assay; type: functional; conditions: Human immunodeficiency virus 1, 3B, 96 h
Method in brief: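 HIV-1 IIIB from supernatants of persistently infected H9/IIIB cells. MT-4 cells, 1 × 10⁴ per well in RPMI 1640 with 10% FCS, exposed to serial compound dilutions (100 mM DMSO stock diluted in medium). Virus inoculum sized in CCID₅₀ to give complete cytopathogenicity by day 4. Incubated at 37 °C, then viability read by MTT. EC₅₀ taken as concentration giving 50% protection from virus-induced cytopathogenicity.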

[3] = tested on: Human immunodeficiency virus 1; assay: Antiviral activity against NNRTI-resistant HIV1 with reverse transcriptase Y181C mutation in human MT4 cells assessed as protection against virus-induced cytopathogenicity after 4 days by MTT assay; type: functional, organism-based; conditions: Human immunodeficiency virus 1, MT4, 96 h
Method in brief: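 Y181C virus (NIH N119) came from an AZT-sensitive clinical isolate passaged in CEM then MT-4 cells with nevirapine; stock 1.2×10⁸ CCID50/mL. It infected 1×10⁴ MT-4 cells/well (RPMI 1640, 10% FCS, 37 °C, 5% CO2) with compound dilutions from 100 mM DMSO stock, at a dose giving full cytopathogenicity by day 4. Readout MTT; EC50 = 50% protection.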

[4] = tested on: Human immunodeficiency virus 1; assay: Antiviral activity against NNRTI-resistant HIV1 3B with reverse transcriptase K103N+Y181C mutation in human MT4 cells assessed as protection against virus-induced cytopathogenicity after 4 days by MTT assay; type: functional, organism-based; conditions: Human immunodeficiency virus 1, 3B, MT4, 96 h
Method in brief: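 MT-4 cells (RPMI 1640, 10% FCS, 37 °C, 5% CO2), 1×10⁴/well, with compound serial dilutions from 100 mM DMSO stock, infected with K103N+Y181C virus (NIH A17, from IIIB passaged in H9 cells with BI-RG 587; stock 2.1×10⁷ CCID50/mL) at dose giving full cytopathogenicity by day 4. MTT viability; EC50 = 50% protection.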

[5] = tested on: Human immunodeficiency virus 1; assay: Antiviral activity against NNRTI-resistant HIV1 3B with reverse transcriptase K103R+V179D+P225H mutation in human MT4 cells assessed as protection against virus-induced cytopathogenicity after 4 days by MTT assay; type: functional, organism-based; conditions: Human immunodeficiency virus 1, 3B, MT4, 96 h
Method in brief: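 K103R+V179D+P225H (EFV^R) virus, from IIIB passaged in MT-4 cells under efavirenz; stock 4.0×10⁷ CCID50/mL. Added to 1×10⁴ MT-4 cells/well (RPMI 1640, 10% FCS, 37 °C, 5% CO2) with compound dilutions from 100 mM DMSO stock, amount causing complete cytopathogenicity at day 4. Viability by MTT; EC50 = concentration giving 50% protection.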

Row | SMILES | CC50 at 96 h [1] | EC50 [2] | EC50 [3] | EC50 [4] | EC50 [5]
1 | CCCCCCCCCCC/C=N/n1sc2ccccc2c1=O | 17 µM | > 17 µM | > 17 µM | > 17 µM | > 17 µM
2 | Cc1ccc2sn(/N=C/c3cccc([N+](=O)[O-])c3)c(=O)c2c1 | > 100 µM | 48 µM | 32 µM | 83 µM | 18 µM
3 | O=c1c2ccccc2sn1/N=C/c1ccco1 | 18 µM | > 18 µM | > 18 µM | > 18 µM | > 18 µM
4 | Cc1ccc2sn(/N=C/c3ccc4c(c3)OCO4)c(=O)c2c1 | > 100 µM | 33 µM | 33 µM | 47 µM | 20 µM
5 | Cc1ccc2sn(/N=C/c3ccc(O)cc3)c(=O)c2c1 | 23 µM | > 23 µM | > 23 µM | > 23 µM | ≥ 23 µM
6 | O=c1c2ccccc2sn1/N=C/c1ccccc1Cl | 47 µM | 20 µM | 26 µM | > 47 µM | 24 µM
7 | O=c1c2ccccc2sn1/N=C/c1ccccc1O | 18 µM | > 18 µM | > 18 µM | > 18 µM | > 18 µM
8 | Cc1ccc2sn(/N=C/c3ccc(F)cc3)c(=O)c2c1 | 15 µM | > 15 µM | > 15 µM | > 15 µM | 7.3 µM
9 | Cc1ccc2sn(/N=C/c3ccco3)c(=O)c2c1 | 18 µM | > 18 µM | > 18 µM | > 18 µM | > 18 µM
10 | O=c1c2ccccc2sn1/N=C/c1ccc([N+](=O)[O-])cc1[N+](=O)[O-] | > 100 µM | > 100 µM | – | > 100 µM | > 100 µM
11 | COc1ccc(/C=N/n2sc3ccccc3c2=O)cc1 | 19 µM | > 19 µM | > 19 µM | > 19 µM | > 19 µM
12 | O=c1c2ccccc2sn1/N=C/c1ccc(F)cc1 | 17 µM | 4.4 µM | > 17 µM | > 17 µM | ≥ 17 µM
13 | Cc1ccc2sn(/N=C/C=C/c3ccccc3)c(=O)c2c1 | 19 µM | > 19 µM | > 19 µM | > 19 µM | > 19 µM
14 | CCCCCCCCCCC/C=N/n1sc2ccc(C)cc2c1=O | 19 µM | > 19 µM | > 19 µM | > 19 µM | > 19 µM
15 | COc1cc(/C=N/n2sc3ccccc3c2=O)ccc1O | 15 µM | > 15 µM | > 15 µM | > 15 µM | > 15 µM
16 | O=c1c2ccccc2sn1/N=C/c1cccc([N+](=O)[O-])c1 | > 100 µM | 36 µM | 13 µM | 57 µM | 11 µM
17 | O=c1c2ccccc2sn1/N=C/c1ccc(O)c(O)c1 | 44 µM | > 44 µM | > 44 µM | > 44 µM | > 44 µM
18 | O=c1c2ccccc2sn1/N=C/C=C/c1ccccc1 | 18 µM | > 18 µM | > 18 µM | > 18 µM | > 18 µM
19 | O=c1c2ccccc2sn1/N=C/c1cccc(F)c1 | 15 µM | > 15 µM | > 15 µM | > 15 µM | 9 µM
20 | Cc1ccc2sn(/N=C/c3ccc([N+](=O)[O-])cc3)c(=O)c2c1 | > 100 µM | > 100 µM | ≥ 100 µM | > 100 µM | 72 µM
21 | O=c1c2ccccc2sn1/N=C/c1ccc(Cl)cc1 | 26 µM | > 26 µM | ≥ 11 µM | > 26 µM | 2.9 µM
22 | Cc1ccc2sn(/N=C/c3cccc(F)c3)c(=O)c2c1 | 30 µM | > 30 µM | > 30 µM | > 30 µM | > 30 µM
